The source of these data is ChEMBL document CHEMBL3868612, “Discovery of a potent and selective ROMK inhibitor with improved pharmacokinetic properties based on an octahydropyrazino[2,1-c][1,4]oxazine scaffold” (Bioorg Med Chem Lett, 2016).

For data set [1], the system named is Rattus norvegicus. The experiment in a line: Antihypertensive activity in […] rat model assessed as increase in diuresis at 10 mg/kg, po qd measured on day 1 post dose relative to control. The data set is classed as functional. A digest of the protocol: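 Spontaneously hypertensive rats dosed orally once daily for 3 days at 3, 10 and 30 mg/kg (reference diuretic at 25 mg/kg); 24 h urine output on day 1 expressed as fold increase over vehicle-treated rats; n = 5 per group.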

The test system of data set [2] is Rattus norvegicus. The experiment in a line: Antihypertensive activity in […] rat model assessed as change in systolic blood pressure at 10 mg/kg, po administered qd measured on day 3. The data set is classed as functional. A digest of the protocol:
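Spontaneously hypertensive rats were dosed orally once daily for 3 days. Systolic blood pressure change was read on day 3 relative to vehicle, with n = 5 per group.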

The target in data set [3] is T1, Inward rectifier potassium channel 2 (Homo sapiens, UniProt P63252).
T1 sequence (P63252 whole entry): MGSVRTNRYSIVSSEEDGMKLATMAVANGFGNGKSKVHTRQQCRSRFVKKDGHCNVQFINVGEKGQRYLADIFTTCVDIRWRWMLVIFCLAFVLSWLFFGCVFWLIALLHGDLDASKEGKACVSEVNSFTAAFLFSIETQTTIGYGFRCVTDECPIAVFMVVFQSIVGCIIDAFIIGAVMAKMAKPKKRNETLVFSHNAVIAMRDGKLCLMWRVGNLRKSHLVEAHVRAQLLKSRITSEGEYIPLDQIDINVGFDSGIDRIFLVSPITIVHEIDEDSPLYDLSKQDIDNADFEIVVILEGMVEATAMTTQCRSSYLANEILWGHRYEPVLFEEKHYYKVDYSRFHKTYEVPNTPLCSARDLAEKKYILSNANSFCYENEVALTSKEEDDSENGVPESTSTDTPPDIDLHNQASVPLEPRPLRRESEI
The data set can be described thus: Inhibition of Kir2.1 (unknown origin).

The target in data set [4] is T2, Inward rectifier potassium channel 13 (Homo sapiens, UniProt O60928).
T2 sequence (O60928 whole entry): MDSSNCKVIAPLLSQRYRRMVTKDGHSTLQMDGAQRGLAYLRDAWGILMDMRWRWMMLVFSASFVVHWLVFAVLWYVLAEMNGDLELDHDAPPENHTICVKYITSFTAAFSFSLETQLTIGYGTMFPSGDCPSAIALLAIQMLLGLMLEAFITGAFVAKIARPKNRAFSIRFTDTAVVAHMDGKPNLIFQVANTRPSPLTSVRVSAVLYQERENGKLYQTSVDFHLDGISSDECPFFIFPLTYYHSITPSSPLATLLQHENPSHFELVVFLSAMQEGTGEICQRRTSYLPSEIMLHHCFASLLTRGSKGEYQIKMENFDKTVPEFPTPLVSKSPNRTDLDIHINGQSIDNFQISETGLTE
The experiment in a line: Inhibition of Kir7.1 (unknown origin).

In data set [5] the target is Voltage-gated inwardly rectifying potassium channel KCNH2 (Homo sapiens, UniProt Q12809). The data set can be described thus: Inhibition of human ERG by electrophysiology method.
Data set [6] is described as follows: Unbound fraction in dog plasma. The data set is classed as ADME, cell-free, Canis lupus familiaris.

Chain of Voltage-gated inwardly rectifying potassium channel KCNH2 (Q12809 whole entry): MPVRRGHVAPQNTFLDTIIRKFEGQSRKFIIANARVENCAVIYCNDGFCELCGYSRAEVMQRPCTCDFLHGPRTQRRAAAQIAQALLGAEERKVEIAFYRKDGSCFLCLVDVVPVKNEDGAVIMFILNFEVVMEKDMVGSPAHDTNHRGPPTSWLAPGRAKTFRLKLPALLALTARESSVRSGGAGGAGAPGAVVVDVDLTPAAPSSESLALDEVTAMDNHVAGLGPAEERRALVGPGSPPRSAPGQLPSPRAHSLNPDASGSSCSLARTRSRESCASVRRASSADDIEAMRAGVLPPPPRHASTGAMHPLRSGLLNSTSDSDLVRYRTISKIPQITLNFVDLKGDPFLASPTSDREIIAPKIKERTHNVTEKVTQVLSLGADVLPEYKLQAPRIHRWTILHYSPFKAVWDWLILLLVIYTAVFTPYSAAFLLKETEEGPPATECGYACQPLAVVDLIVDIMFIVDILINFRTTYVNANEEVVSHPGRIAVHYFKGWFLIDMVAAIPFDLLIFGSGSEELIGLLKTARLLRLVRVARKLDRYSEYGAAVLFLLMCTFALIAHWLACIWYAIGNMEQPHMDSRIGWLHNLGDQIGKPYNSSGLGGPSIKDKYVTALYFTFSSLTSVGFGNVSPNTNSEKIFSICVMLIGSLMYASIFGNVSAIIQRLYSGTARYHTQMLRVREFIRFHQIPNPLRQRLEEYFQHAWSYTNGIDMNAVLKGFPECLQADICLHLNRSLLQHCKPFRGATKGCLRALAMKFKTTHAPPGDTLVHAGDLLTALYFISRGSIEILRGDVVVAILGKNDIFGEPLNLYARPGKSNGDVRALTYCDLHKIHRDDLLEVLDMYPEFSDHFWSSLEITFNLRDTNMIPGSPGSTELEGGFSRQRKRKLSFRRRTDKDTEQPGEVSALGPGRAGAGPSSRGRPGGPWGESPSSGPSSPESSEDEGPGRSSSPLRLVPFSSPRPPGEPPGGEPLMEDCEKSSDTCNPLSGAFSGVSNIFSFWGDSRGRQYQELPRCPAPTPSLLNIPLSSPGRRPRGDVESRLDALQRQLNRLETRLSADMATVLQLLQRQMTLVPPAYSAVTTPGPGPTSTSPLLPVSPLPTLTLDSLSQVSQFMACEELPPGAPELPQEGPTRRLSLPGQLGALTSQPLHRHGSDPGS

As to `Cc1c([C@@H]2CN3CCN(C(=O)Cc4ccc(-n5cnnn5)cn4)C[C@H]3CO2)ccc(F)c1C#N`, in data set [1], the “fold change (FC)” value amounted to 1.6. Moreover, the Activity in data set [2] is listed as -16 mmHg. In addition, the IC50 (usually the concentration that gives 50% inhibition) in data set [3] was over 100 µM; in data set [4], over 100 µM; in data set [5], 20.3 µM. Moreover, in data set [6], the free fraction (fraction unbound) – broadly, free concentration divided by total concentration – was 0.52.
